Results from PMC7115568 (European Journal of Medicinal Chemistry, 2014).
Entries after “also recorded” stand apart in the source; their conditions may differ.

How the values were obtained:
[1] = test system: Tritrichomonas foetus; experiment: In vitro protozoal parasite susceptibility assay; type: cell-based; conditions: 24 h; for Average % inhibition at 50 μM (Tritrichomonas foetus): T. foetus strain D1, cells counted with hemacytometer; for inhibition at 50 µM: Tritrichomonas foetus, read-out: Average % inhibition at 50 μM (Tritrichomonas foetus)
Procedure, shortened: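 T. foetus strain D1 was screened in TYM Diamond's medium. Test compound was dissolved in DMSO and diluted into the medium. After 24 h exposure, parasites were counted with a hemacytometer.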

[2] = test system: human prostate (PC-3) cancer cell line; experiment: In vitro cytotoxic studies; type: cell-based; conditions: PC-3 cells; for Cytotoxicity % inhibition: 72 h, MTT; for Cytotoxicity against PC-3 cell line (in words): tested at 0.2, 2.0 and 20 μM
Procedure, shortened: (§1)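 PC-3 cells grown in DMEM with 10% FBS and plated in 96-well format. They were exposed to test compound over 20 μM–0.001 μM for 72 h. MTT was then added (stock 5 mg/ml in PBS) for 4 h. Plates were spun, supernatant removed and formazan dissolved in DMSO with 30 min shaking. A550 was read and percentage inhibition calculated.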

[3] = In vitro cytotoxic studies; type: cell-based, human; conditions: human, PC-3 prostate cancer cells
Procedure, shortened: as §1

5-Methyl-1-(4-pyrrolidin-1-yl-but-2-ynyl)-1H-indole-2,3-dione [Compound 3m]
Average % inhibition at 50 μM (Tritrichomonas foetus) [1]: 31.8%
Cytotoxicity % inhibition ([2]; 0.2 μM): 6.8%
Cytotoxicity % inhibition ([2]; 2 μM): 10.5%
Cytotoxicity % inhibition ([2]; 20 μM): 2.4%

O=C1C(=O)N(CC#CCN2CCCCC2)c2ccccc21 [Compound 3a, 1-(4-Piperadin-1-yl-but-2-ynyl)-1H-indole-2,3-dione]
Average % inhibition at 50 μM (Tritrichomonas foetus) [1]: 18.2%
Cytotoxicity % inhibition ([2]; 0.2 μM): 6.0%
Cytotoxicity % inhibition ([2]; 2 μM): 4.0%
Cytotoxicity % inhibition ([2]; 20 μM): 7.0%

O=C1C(=O)N(CC#CCN2CCCC2)c2ccccc21 [Compound 3b, 1-(4-Pyrrolidin-1-yl-but-2-ynyl)-1H-indole-2,3-dione]
inhibition at 50 µM [1]: 10.6%
cytotoxicity at 72 h, 0.2 µM [3]: 7%
cytotoxicity at 72 h, 2 µM [3]: 7%
cytotoxicity at 72 h, 20 µM [3]: 3%

O=C1C(=O)N(CC#CCN2CCOCC2)c2ccccc21 [Compound 3c, 1-(4-Morpholin-4-yl-but-2-ynyl)-1H-indole-2,3-dione]
inhibition at 50 µM [1]: 9.1%
cytotoxicity at 72 h, 0.2 µM [3]: 13.4%
cytotoxicity at 72 h, 2 µM [3]: 11.6%
cytotoxicity at 72 h, 20 µM [3]: 8.7%

CCN(CC)CC#CCN1C(=O)C(=O)c2ccccc21 [Compound 3d, 1-(4-Diethylamino-but-2-ynyl)-1H-indole-2,3-dione]
inhibition at 50 µM [1]: 22.7%
cytotoxicity at 72 h, 0.2 µM [3]: 8%
cytotoxicity at 72 h, 2 µM [3]: 4.6%
cytotoxicity at 72 h, 20 µM [3]: 8%

O=C1C(=O)N(CC#CCN2CCCCC2)c2ccc(Cl)cc21 [Compound 3e, 5-Chloro-1-(4-piperidin-1-yl-but-2-ynyl)-1H-indole-2,3-dione]
inhibition at 50 µM [1]: 3%
cytotoxicity at 72 h, 0.2 µM [3]: 11.1%
cytotoxicity at 72 h, 2 µM [3]: 10.7%
cytotoxicity at 72 h, 20 µM [3]: 18.7%

O=C1C(=O)N(CC#CCN2CCCC2)c2ccc(Cl)cc21 [Compound 3f, 5-Chloro-1-(4-pyrrolidin-1-yl-but-2-ynyl)-1H-indole-2,3-dione]
inhibition at 50 µM [1]: 15.2%
cytotoxicity at 72 h, 0.2 µM [3]: 4.6%
cytotoxicity at 72 h, 2 µM [3]: 4.3%
cytotoxicity at 72 h, 20 µM [3]: 9.6%

O=C1C(=O)N(CC#CCN2CCOCC2)c2ccc(Cl)cc21 [Compound 3g, 5-Chloro-1-(4-morpholin-4-yl-but-2-ynyl)-1H-indole-2,3-dione]
inhibition at 50 µM [1]: 22.7%
cytotoxicity at 72 h, 0.2 µM [3]: 0.8%
cytotoxicity at 72 h, 2 µM [3]: 4.3%
cytotoxicity at 72 h, 20 µM [3]: 3.4%

CCN(CC)CC#CCN1C(=O)C(=O)c2cc(Cl)ccc21 [Compound 3h, 5-Chloro-1-(4-diethylamino-but-2-ynyl)-1H-indole-2,3-dione]
inhibition at 50 µM [1]: 42.4%
cytotoxicity at 72 h, 0.2 µM [3]: 4.8%
cytotoxicity at 72 h, 2 µM [3]: 5.6%
cytotoxicity at 72 h, 20 µM [3]: 6.4%

O=C1C(=O)N(CC#CCN2CCCCC2)c2ccc(F)cc21 [Compound 3i, 5-Fluoro-1-(4-piperidin-1-yl-but-2-ynyl)-1H-indole-2,3-dione]
inhibition at 50 µM [1]: 40.9%
cytotoxicity at 72 h, 0.2 µM [3]: -4.7%
cytotoxicity at 72 h, 2 µM [3]: -6%
cytotoxicity at 72 h, 20 µM [3]: 5.1%

O=C1C(=O)N(CC#CCN2CCCC2)c2ccc(F)cc21 [Compound 3j, 5-Fluoro-1-(4-pyrrolidin-1-yl-but-2-ynyl)-1H-indole-2,3-dione]
inhibition at 50 µM [1]: 33.3%
cytotoxicity at 72 h, 0.2 µM [3]: 5%
cytotoxicity at 72 h, 2 µM [3]: 4.3%
cytotoxicity at 72 h, 20 µM [3]: -2.7%

O=C1C(=O)N(CC#CCN2CCOCC2)c2ccc(F)cc21 [Compound 3k, 5-Fluoro-1-(4-morpholin-4-yl-but-2-ynyl)-1H-indole-2,3-dione]
inhibition at 50 µM [1]: 56.1%
cytotoxicity at 72 h, 0.2 µM [3]: 3.8%
cytotoxicity at 72 h, 2 µM [3]: 0.7%
cytotoxicity at 72 h, 20 µM [3]: 3.2%

CCN(CC)CC#CCN1C(=O)C(=O)c2cc(F)ccc21 [Compound 3l, 1-(4-Diethylamino-but-2-ynyl)-5-fluoro-1H-indole-2,3-dione]
inhibition at 50 µM [1]: 18.2%
cytotoxicity at 72 h, 0.2 µM [3]: 11.6%
cytotoxicity at 72 h, 2 µM [3]: 14.5%
cytotoxicity at 72 h, 20 µM [3]: 7.9%

Cc1ccc2c(c1)C(=O)C(=O)N2CC#CCN1CCCC1 [Compound 3n, 5-Methyl-1-(4-pyrrolidin-1-yl-but-2-ynyl)-1H-indole-2,3-dione]
inhibition at 50 µM [1]: 65.2%
cytotoxicity at 72 h, 0.2 µM [3]: 1.9%
cytotoxicity at 72 h, 2 µM [3]: 4.7%
cytotoxicity at 72 h, 20 µM [3]: 6.1%

Cc1ccc2c(c1)C(=O)C(=O)N2CC#CCN1CCOCC1 [Compound 3o, 5-Methyl-1-(4-morpholin-4yl-but-2-ynyl)-1H-indole-2,3-dione]
inhibition at 50 µM [1]: 57.6%
cytotoxicity at 72 h, 0.2 µM [3]: 8%
cytotoxicity at 72 h, 2 µM [3]: 7.8%
cytotoxicity at 72 h, 20 µM [3]: 3.5%

CCN(CC)CC#CCN1C(=O)C(=O)c2cc(C)ccc21 [Compound 3p, 1-(4-Diethylamino-but-2-ynyl)-5-methyl-1H-indole-2,3-dione]
inhibition at 50 µM [1]: 51.5%
cytotoxicity at 72 h, 0.2 µM [3]: 11.5%
cytotoxicity at 72 h, 2 µM [3]: 10.2%
cytotoxicity at 72 h, 20 µM [3]: 11.2%

O=C1C(=O)N(CC#CCN2CCN(CC#CCN3C(=O)C(=O)c4ccccc43)CC2)c2ccccc21 [Compound 5a, Bis-{1-(yl-but-2-ynyl)-1H-indole-2,3-dione} piperazine]
Average % inhibition at 50 μM (Tritrichomonas foetus) [1]: 3.0%
Cytotoxicity % inhibition ([2]; 0.2 μM): 6.5%
Cytotoxicity % inhibition ([2]; 2 μM): 10.3%
Cytotoxicity % inhibition ([2]; 20 μM): 45.8%
Cytotoxicity against PC-3 cell line (in words) [2]: cytotoxic

O=C1C(=O)N(CC#CCN2CCN(CC#CCN3C(=O)C(=O)c4cc(Cl)ccc43)CC2)c2ccc(Cl)cc21 [Compound 5b, Bis-{5-chloro-1-(yl-but-2-ynyl)-1H-indole-2,3-dione} piperazine]
Average % inhibition at 50 μM (Tritrichomonas foetus) [1]: 7.6%
Cytotoxicity % inhibition ([2]; 0.2 μM): 24.4%
Cytotoxicity % inhibition ([2]; 2 μM): 28.9%
Cytotoxicity % inhibition ([2]; 20 μM): 24.8%

O=C1C(=O)N(CC#CCN2CCN(CC#CCN3C(=O)C(=O)c4cc(F)ccc43)CC2)c2ccc(F)cc21 [Compound 5c, Bis-{5-fluoro-1-(yl-but-2-ynyl)-1H-indole-2,3-dione} piperazine]
Average % inhibition at 50 μM (Tritrichomonas foetus) [1]: 9.1%
Cytotoxicity % inhibition ([2]; 0.2 μM): −0.6%
Cytotoxicity % inhibition ([2]; 2 μM): −3.6%
Cytotoxicity % inhibition ([2]; 20 μM): 7.4%

Cc1ccc2c(c1)C(=O)C(=O)N2CC#CCN1CCN(CC#CCN2C(=O)C(=O)c3cc(C)ccc32)CC1 [Compound 5d, Bis-{5-methyl-1-(yl-but-2-ynyl)-1H-indole-2,3-dione} piperazine]
Average % inhibition at 50 μM (Tritrichomonas foetus) [1]: 71.2%
Cytotoxicity % inhibition ([2]; 0.2 μM): −1.0%
Cytotoxicity % inhibition ([2]; 2 μM): 6.7%
Cytotoxicity % inhibition ([2]; 20 μM): 7.1%

O=C1C(=O)N(CC#CCN2CCN(c3ccnc4cc(Cl)ccc34)CC2)c2ccccc21 [Compound 7a, 1-{4-[4-(7-Chloro-quinolin-4-yl)-piperazin-1-yl]-but-2-ynyl}-1H-indole-2,3-dione]
inhibition at 50 µM [1]: 98.5%
cytotoxicity at 72 h, 0.2 µM [3]: 9%
cytotoxicity at 72 h, 2 µM [3]: 10.1%
cytotoxicity at 72 h, 20 µM [3]: -3.2%
Cytotoxicity against PC-3 cell line (in words) [2]: no cytotoxicity; also recorded: minimal toxicity

O=C1C(=O)N(CC#CCN2CCN(c3ccnc4cc(Cl)ccc34)CC2)c2ccc(F)cc21 [Compound 7b, 1-{4-[4-(7-Chloro-quinolin-4-yl)-piperazin-1-yl]-but-2-ynyl}-5-fluoro-1H-indole-2,3-dione]
inhibition at 50 µM [1]: 100%
cytotoxicity at 72 h, 0.2 µM [3]: 2.1%
cytotoxicity at 72 h, 2 µM [3]: 5%
cytotoxicity at 72 h, 20 µM [3]: 3%
Cytotoxicity against PC-3 cell line (in words) [2]: no cytotoxicity

O=C1C(=O)N(CC#CCN2CCN(c3ccnc4cc(Cl)ccc34)CC2)c2ccc(Cl)cc21 [Compound 7c, 5-Chloro-1-{4-[4-(7-chloro-quinolin-4-yl)-piperazin-1-yl]-but-2-ynyl}-1H-indole-2,3-dione]
inhibition at 50 µM [1]: 100%
cytotoxicity at 72 h, 0.2 µM [3]: 6.1%
cytotoxicity at 72 h, 2 µM [3]: 1.2%
cytotoxicity at 72 h, 20 µM [3]: 1.4%
Cytotoxicity against PC-3 cell line (in words) [2]: no cytotoxicity; also recorded: minimal toxicity

Cc1ccc2c(c1)C(=O)C(=O)N2CC#CCN1CCN(c2ccnc3cc(Cl)ccc23)CC1 [Compound 7d, 1-{4-[4-(7-Chloro-quinolin-4-yl)-piperazin-1-yl]-but-2-ynyl}-5-methyl-1H-indole-2,3-dione]
inhibition at 50 µM [1]: 59.1%
cytotoxicity at 72 h, 0.2 µM [3]: 1.3%
cytotoxicity at 72 h, 2 µM [3]: 8.1%
cytotoxicity at 72 h, 20 µM [3]: 8.2%
Cytotoxicity against PC-3 cell line (in words) [2]: no cytotoxicity; also recorded: minimal toxicity

O=C1C(=O)N(CC#CCN2CCN(c3ccnc4cc(Cl)ccc34)CC2)c2ccc([N+](=O)[O-])cc21 [Compound 7e, 1-{4-[4-(7-Chloro-quinolin-4-yl)-piperazin-1-yl]-but-2-ynyl}-5-nitro-1H-indole-2,3-dione]
inhibition at 50 µM [1]: 60.6%
cytotoxicity at 72 h, 0.2 µM [3]: 0.5%
cytotoxicity at 72 h, 2 µM [3]: 3.2%
cytotoxicity at 72 h, 20 µM [3]: 4.8%

CS(=O)(=O)N1CCN(Cc2cc3nc(-c4cccc5[nH]ncc45)nc(N4CCOCC4)c3s2)CC1 [GDC-0941, reference compound]
cytotoxicity at 72 h, 0.2 µM [3]: 30.2%
cytotoxicity at 72 h, 2 µM [3]: 56.8%
cytotoxicity at 72 h, 20 µM [3]: 72.2%
